A selection: hits, their analogues and other compounds. The true share with any hit is near 2.7%.
PG9 Ab binder: binders of HIV-1 gp120 antibody PG9, primary screen, biochemical, TR-FRET; HIV-1 gp120 / PG9 antibody interaction; TR-FRET gp120-PG9 antibody binding; inhibition, % at 6.7 µM; 360,000 compounds, 0.43% hits; AID 624416, 2012; in the data active means inhibition above about 8.5%
NR2E3 ag-1: inhibitors of NR2E3-RetCOR corepressor binding, primary screen, NR2E3 agonist project, biochemical, TR-FRET, GST-NR2E3, biotin-RetCOR | Photoreceptor-specific nuclear receptor (Homo sapiens), Q9Y5X4 | 1536-well | inhibition of corepressor binding, % at 4.78 µM | 320,000 compounds, 0.12% hits | AID 2300, 2010;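 active means percent inhibition above the cutoff of mean plus 3 SD of all tested compounds, set per screening campaign, cut at about 20% in these data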
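System: GST-tagged NR2E3 plus biotinylated RetCOR corepressor; Buffer or medium: pH 7.5 Tris-based buffer; Probe or stimulus: RetCOR corepressor, biotinylated, 7 nM; Doses: compound at 4.8 µM, single dose; Schedule: 5 h incubation at 4 °C; Technique: time-resolved FRET; Evaluation: percent inhibition of TR-FRET ratio; Replication: one well per compound, singlicate testing.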
NR2E3 ag-2: NR2E3 agonists in two-hybrid cells, primary screen, cell-based, luminescence, CHO-S, Gal4-NCOR/VP16-NR2E3; Photoreceptor-specific nuclear receptor (Homo sapiens), Q9Y5X4; luciferase; inhibition of corepressor binding, % at 3.98 µM; 360,000 compounds, 0.35% hits; AID 602229, 2012;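 active means inhibition above the mean of all tested compounds plus 3 SD, cut at about 70% in these data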;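 further: higher means lower luciferase signal from less NR2E3 corepressor binding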
NR1D1 modulator: modulators of Rev-erb alpha DNA binding, primary screen, biochemical, FITC-DNA, fluorescence polarization, uHTS | 370,000 compounds, 0.79% hits | Nuclear receptor subfamily 1 group D member 1 (Homo sapiens), P20393 | activity, % at 10 µM | Rev-erbα–FITC-DNA binding, 90 min;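 active means activity above about 14%, limit read from the data; passing the limit was not always enough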
MC4R ag barr: MC4R agonists recruiting beta-arrestin, primary screen, cell-based, luminescence, agonist arm of biased-ligand search. U2OS MC4R beta-arrestin complementation; percent of melanotan II response, DMSO zero. activation, % at 8.9 µM. 360,000 compounds, 0.98% hits;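 active means activation above a per-plate cutoff, the mean activation of sample wells on that plate plus 3 SD, cut at about 8% in these data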
Target sequence (P32245 whole entry, looked up): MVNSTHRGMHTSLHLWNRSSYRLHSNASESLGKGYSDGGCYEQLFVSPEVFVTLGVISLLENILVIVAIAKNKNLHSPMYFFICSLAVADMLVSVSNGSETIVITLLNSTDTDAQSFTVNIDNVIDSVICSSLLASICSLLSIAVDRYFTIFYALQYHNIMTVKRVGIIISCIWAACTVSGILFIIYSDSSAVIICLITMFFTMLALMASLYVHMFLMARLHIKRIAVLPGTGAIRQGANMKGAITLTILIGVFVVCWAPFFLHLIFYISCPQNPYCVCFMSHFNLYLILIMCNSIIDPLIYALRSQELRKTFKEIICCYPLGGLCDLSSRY
MC4R antag cAMP: MC4R antagonists of cAMP signaling, primary screen, cell-based, TR-FRET, antagonist arm of biased-ligand search. Melanocortin receptor 4 (Homo sapiens), P32245. MC4R-expressing cells, MTII-stimulated cAMP, LANCE TR-FRET. inhibition, % at 6.5 µM. 360,000 compounds, 0.48% hits. AID 540295, 2011;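 active means inhibition above its plate's cutoff, the mean of tested wells on that plate plus 3 SD, cut at about 29% in these data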
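System – human MC4R-expressing U2OS cells · Also added – Melanotan II · Dosing – one concentration, 6.5 µM nominal · Timing – 30-min compound, 1-h challenge, 1-h detection, room temperature · Measured by – Eu-cAMP/anti-cAMP TR-FRET, emission 671 nm · Replicates – singlicate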
NR1D1 mod conf: modulators of Rev-erb alpha DNA binding, confirmation, biochemical, FITC-DNA, fluorescence polarization, single point; 90 min; shares compounds with NR1D1 modulator; activation, % at 25 µM; AID 1259319, 2017; 3,000 compounds, 61% hits;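 active means activation at or above a set limit, or at least 3 SD above the negative control mean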
RORg counter: modulation of RORgamma DNA binding, dose response, counter-screen for Rev-erb alpha modulator project, biochemical, fluorescence polarization, FITC-DNA | shares compounds with NR1D1 modulator | purified RORgamma protein-FITC-DNA binding | IC50, µM | 910 compounds, 8% hits | AID 1259320, 2017;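 active means Compounds whose fitted half-maximal concentration for disrupting protein-DNA binding is below 10 micromolar; the record names Rev-erb in its text, so the target is in doubt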
A number is an active result; - = inactive; . = not tested or not shown.

SMILES	PG9 Ab binder	NR2E3 ag-1	NR2E3 ag-2	NR1D1 modulator	MC4R ag barr	MC4R antag cAMP	NR1D1 mod conf	others
O=C(Cn1sc2ccccc2c1=O)Nc1ccccc1	-	.	-	15	-	-	-
O=C(c1ccc(F)cc1)c1ccc(-c2ccc(F)cc2)nc1	-	-	-	27.5	-	-	-
Cn1nc(-c2ccccc2)cc1NC(=O)c1ccccc1	-	-	-	41.2	-	-	-
Cn1c(NCCc2ccncc2)nc2cc(-c3cccc(Cl)c3)sc2c1=O	-	.	-	-	-	-	.
COc1cc(C#Cc2ccc3cc(CCO)oc(=O)c3c2)cc(OC)c1	-	.	-	-	-	-	.
Cc1onc(-c2ccccc2)c1C(=O)Nc1cc(C(F)(F)F)ccc1N1CCOCC1	-	-	-	22	-	-	33
CN(CC(=O)Nc1ccccn1)S(=O)(=O)c1ccc(Cl)cc1	-	-	-	-	-	-	.
Cc1c(C(=O)N2CCN(Cc3ccc4c(c3)OCO4)CC2)sc2ncnc(N3CCN(c4ccccc4F)CC3)c12	-	-	-	22.0	-	-	17.8
Oc1cccc(/C=N\Nc2nncc(-c3ccccc3)n2)c1	-	-	-	-	-	-	.
COC(=O)c1ccc(C(=O)OC)c(NC(=O)N2c3ccccc3Sc3ccccc32)c1	-	-	-	26	-	-	47	RORg counter=-
Cc1nc(SCc2nc3ccccc3[nH]2)c2oc3cc(Br)ccc3c2n1	-	.	-	46.4	-	-	53.2	RORg counter=-
c1ccc(N(c2ccccc2)c2nc(N3CCCC3)nc(-n3ccnc3)n2)cc1	-	-	-	37	-	-	58	RORg counter=8.5
COc1ccc(N2C(=O)c3cccc4cccc(c34)C2=O)cc1	-	-	-	27.9	-	-	25.5
CCOc1ccc(CNC(=O)CS(=O)(=O)Cc2nc(-c3ccc(OC)cc3)oc2C)cc1	-	-	-	26.3	-	-	-
Cc1ccc2nc(NC(=O)c3ccc(OCC4CCCO4)cc3)sc2c1 (centres undefined)	-	-	-	31.2	-	-	-
COc1ccc(CN2CCNC(=O)C2CC(=O)N(C)CC2CCOCC2)c(F)c1 (centres undefined)	-	-	-	-	-	-	.
c1ccc(-c2cnn3c(-c4ccccc4)c(-c4ccccc4)nc3n2)cc1	-	.	-	123	-	-	-
C#CC1(O)CCC2C3CCC4=C(CCC(=O)C4)C3CCC21C (centres undefined)	-	.	-	-	-	-	.
Cc1ccc(OCCC(=O)Nc2ccccc2C(=O)NC2CC2)cc1	-	.	-	-	-	-	.
COc1ccc(C(=O)c2ccc(N3CCN(C(=O)c4ccc(F)cc4)CC3)c(F)c2)cc1Br	-	-	-	27.6	-	-	23.8
NC(COCc1ccccc1)c1csc(Nc2nncc3ccccc23)n1 (centres undefined)	-	.	-	-	-	-	.
CC1CCN(CCCNC(=O)c2ccc(CS(=O)(=O)Cc3ccccc3F)o2)CC1	-	.	-	-	-	-	.
CC(=O)c1ccc(N2CCN(S(=O)(=O)c3ccc4ccccc4c3)CC2)cc1	-	-	-	-	-	-	.
COc1ccc(C(=O)N/N=C(\C)c2ccccn2)cc1OC	-	-	-	-	-	-	.
CCC1CCCCN1C(=O)c1noc(C(C)C)c1[N+](=O)[O-] (centres undefined)	-	-	-	-	-	-	.
SMILES	PG9 Ab binder	NR2E3 ag-1	NR2E3 ag-2	NR1D1 modulator	MC4R ag barr	MC4R antag cAMP	NR1D1 mod conf	others
CC(C)CSc1nnc2c3ccccc3n(C)c2n1	-	-	-	20	-	-	-
Cc1cccc(C)c1OCc1cc(C(=O)NC2CCC2)no1	-	-	-	-	-	-	.
C[n+]1c2cc(N)ccc2cc2ccc(N)cc21	-	.	-	51.1	-	-	28.5	RORg counter=-
CCCCn1c(SCC(=O)Nc2cc(C)on2)nc2ccccc2c1=O	-	-	-	43	-	-	-
CCN(CC)S(=O)(=O)c1ccc(NC(=O)CSc2nnc(-c3ccc(F)cc3)o2)cc1	-	-	-	-	-	-	.
COC(=O)c1sc2nc(-c3ccccc3)c3c(c2c1N)CCCC3	-	-	-	68.6	-	-	39.1	RORg counter=-
N=C(SC1CC(=O)N(c2ccc(F)cc2)C1=O)N1N=C(c2ccccc2)CC1c1ccccc1 (centres undefined)	-	-	-	19.1	-	-	-
Cc1nn(C)c2ncc(C(=O)c3cc(F)ccc3O)cc12	-	-	-	-	-	-	.
COC(=O)c1ccc(S(=O)(=O)NCCSc2nnc3c4ccccc4n(C)c3n2)cc1	.	-	-	29	-	-	18
CSc1ccc(CNc2ccc(C)c(C)c2)cc1	-	-	-	-	-	-	.
O=[N+]([O-])c1ccc(CN2CC(N3CCN(CCO)CC3)CS2(=O)=O)cc1 (centres undefined)	-	.	-	-	-	-	.
COC(=O)Cc1ccc2sc(-c3ccccc3)nc2c1	-	-	-	-	-	-	.
O=C(NC1CCCC1)C(c1cccnc1)N(Cc1ccc(F)cc1)C(=O)c1csnn1 (centres undefined)	-	-	-	-	-	-	.
Cc1nn(CCC(=O)NNC(=O)Nc2ccccc2F)c(C)c1[N+](=O)[O-]	.	.	.	-	.	.	.
Cc1ccnc(NS(=O)(=O)c2ccc(NC(=O)c3cc(-c4ccccc4)nc4ccccc34)cc2)n1	-	-	-	-	-	-	.
CCC(=O)NC(c1cccs1)c1cc([N+](=O)[O-])c2cccnc2c1OC (centres undefined)	-	.	-	-	-	-	.
Cc1ccc(-c2nc3cc(Br)cnc3nc2-c2ccc(C)cc2)cc1	-	-	-	25.6	-	-	-
